According to the RNAGym collection of RNA variant scans (doi:10.1002/anie.201605470):

B1: Osa-1-4 twister ribozyme (parent)
chain: CCGCCUAACACUGCCAAUGCCGGUCCCAAGCCCGGAUAAAAGUGGAGGGGGCGG

Variants of: B1
Experiment: self-cleavage, relative activity (ratio to wild type); higher = more cleavage; co-transcriptional
In short: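 A DNA template for a 54-nucleotide Oryza sativa twister ribozyme was synthesised with 97 % wild-type base and 1 % of each other base at the 48 positions downstream of the cleavage site. It was transcribed in vitro for 2 h at 37 °C, allowing co-transcriptional self-cleavage, then reverse-transcribed with a template-switching oligonucleotide, PCR-amplified and deep-sequenced. Cleavage status was scored from reads with or without upstream sequence. Relative activity is fraction cleaved normalised to wild type.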

Q: With C21A C32G as the variant, how does the self-cleavage read?
A: 0.09

Q: Which self-cleavage does the source give for C21A C32U here?
A: 0.07

Q: For C21A C32A, which self-cleavage is on record?
A: 0.08

Q: For G22A G30U, which self-cleavage is on record?
A: 0.05

Q: With G22A G30A as the variant, how does the self-cleavage read?
A: 0.05

Q: Which self-cleavage does the source give for G22A G30C here?
A: 0.05

Q: With C21G G42A as the variant, how does the self-cleavage read?
A: 0.05

Q: For C21G G42U, which self-cleavage is on record?
A: 0.02

Q: With C21G G42C as the variant, how does the self-cleavage read?
A: 0.05

Q: Which self-cleavage does the source give for C21G G51A here?
A: 0.07

Q: With C21G G51C as the variant, how does the self-cleavage read?
A: 0.02

Q: Which self-cleavage does the source give for C21G G51U here?
A: 0.06

Q: Which self-cleavage does the source give for C21U C27G here?
A: 0.09

Q: Which self-cleavage does the source give for C21U C27U here?
A: 0.14

Q: For C21U C27A, which self-cleavage is on record?
A: 0.15

Q: Which self-cleavage does the source give for C21A G49U here?
A: 0.06

Q: Which self-cleavage does the source give for C21A G49A here?
A: 0.07

Q: For C21A G49C, which self-cleavage is on record?
A: 0.05

Q: For C21G C26G, which self-cleavage is on record?
A: 0.05

Q: With C21G C26U as the variant, how does the self-cleavage read?
A: 0.06

Q: With C21G C26A as the variant, how does the self-cleavage read?
A: 0.02

Q: With C21U C26U as the variant, how does the self-cleavage read?
A: 0.88

Q: With C21U C26A as the variant, how does the self-cleavage read?
A: 0.06

Q: For C21U C26G, which self-cleavage is on record?
A: 0.12

Q: Which self-cleavage does the source give for C21A G34A here?
A: 0.91

Q: With C21A G34C as the variant, how does the self-cleavage read?
A: 0.92

Q: For C21A G34U, which self-cleavage is on record?
A: 1.05

Q: With C21A G22U as the variant, how does the self-cleavage read?
A: 0.1

Q: For C21A G22A, which self-cleavage is on record?
A: 0.11

Q: For C21A G22C, which self-cleavage is on record?
A: 0.07

Q: With C21U G51A as the variant, how does the self-cleavage read?
A: 0.9

Q: Which self-cleavage does the source give for C21U G51U here?
A: 0.67

Q: With C21U G51C as the variant, how does the self-cleavage read?
A: 0.09

Q: With C21G G13U as the variant, how does the self-cleavage read?
A: 0.02

Q: For C21G G13A, which self-cleavage is on record?
A: 0.02

Q: For C21G G13C, which self-cleavage is on record?
A: 0.01

Q: For C20U U37A, which self-cleavage is on record?
A: 0.96

Q: For C20U U37C, which self-cleavage is on record?
A: 1.02

Q: Which self-cleavage does the source give for C20U U37G here?
A: 1.04

Q: With C20U U43G as the variant, how does the self-cleavage read?
A: 0.68

Q: With C20U U43A as the variant, how does the self-cleavage read?
A: 0.84

Q: With C20U U43C as the variant, how does the self-cleavage read?
A: 0.49

Q: For C21G U37A, which self-cleavage is on record?
A: 0.13

Q: With C21G U37G as the variant, how does the self-cleavage read?
A: 0.14

Q: With C21G U37C as the variant, how does the self-cleavage read?
A: 0.08

Q: Which self-cleavage does the source give for C21U G19U here?
A: 0.21

Q: With C21U G19C as the variant, how does the self-cleavage read?
A: 0.04

Q: Which self-cleavage does the source give for C21U G19A here?
A: 0.66

Q: With C21G G47A as the variant, how does the self-cleavage read?
A: 0.03

Q: For C21G G47U, which self-cleavage is on record?
A: 0.03

Q: For C21G G47C, which self-cleavage is on record?
A: 0.04

Q: For C21A G47A, which self-cleavage is on record?
A: 0.07

Q: Which self-cleavage does the source give for C21A G47C here?
A: 0.05

Q: For C21A G47U, which self-cleavage is on record?
A: 0.07

Q: With C21A C26A as the variant, how does the self-cleavage read?
A: 0.05

Q: Which self-cleavage does the source give for C21A C26U here?
A: 0.2

Q: Which self-cleavage does the source give for C21A C26G here?
A: 0.09

Q: With C21A G45C as the variant, how does the self-cleavage read?
A: 0.05

Q: Which self-cleavage does the source give for C21A G45U here?
A: 0.05

Q: With C21A G45A as the variant, how does the self-cleavage read?
A: 0.05

Q: Which self-cleavage does the source give for C21G G49A here?
A: 0.05

Q: With C21G G49U as the variant, how does the self-cleavage read?
A: 0.02

Q: Which self-cleavage does the source give for C21G G49C here?
A: 0.03

Q: With G22A G23A as the variant, how does the self-cleavage read?
A: 0.12

Q: For G22A G23U, which self-cleavage is on record?
A: 0.08

Q: Which self-cleavage does the source give for G22A G23C here?
A: 0.05

Q: For G22A G45U, which self-cleavage is on record?
A: 0.08

Q: With G22A G45A as the variant, how does the self-cleavage read?
A: 0.15

Q: With G22A G45C as the variant, how does the self-cleavage read?
A: 0.06

Q: With C21G G45C as the variant, how does the self-cleavage read?
A: 0.02

Q: With C21G G45A as the variant, how does the self-cleavage read?
A: 0.04

Q: Which self-cleavage does the source give for C21G G45U here?
A: 0.02

Q: With C20U U12A as the variant, how does the self-cleavage read?
A: 0.83

Q: Which self-cleavage does the source give for C20U U12G here?
A: 0.46

Q: Which self-cleavage does the source give for C20U U12C here?
A: 0.49

Q: For C21A U24G, which self-cleavage is on record?
A: 0.06

Q: Which self-cleavage does the source give for C21A U24A here?
A: 0.07

Q: With C21A U24C as the variant, how does the self-cleavage read?
A: 0.06

Q: For G22A, which self-cleavage is on record?
A: 1.05

Q: For C21A U37C, which self-cleavage is on record?
A: 0.78

Q: Which self-cleavage does the source give for C21A U37A here?
A: 0.92

Q: For C21A U37G, which self-cleavage is on record?
A: 0.94

Q: For C21U C52G, which self-cleavage is on record?
A: 1.02

Q: For C21U C52U, which self-cleavage is on record?
A: 1.02

Q: For C21U C52A, which self-cleavage is on record?
A: 0.97

Q: Which self-cleavage does the source give for C21A here?
A: 0.93

Q: With C21G as the variant, how does the self-cleavage read?
A: 0.08

Q: Which self-cleavage does the source give for C21U here?
A: 1.03

Q: With C21G G44A as the variant, how does the self-cleavage read?
A: 0.09

Q: For C21G G44C, which self-cleavage is on record?
A: 0.08

Q: Which self-cleavage does the source give for C21G G44U here?
A: 0.08

Q: With C21G U24A as the variant, how does the self-cleavage read?
A: 0.06

Q: With C21G U24G as the variant, how does the self-cleavage read?
A: 0.03

Q: Which self-cleavage does the source give for C21G U24C here?
A: 0.04

Q: With C21A G30U as the variant, how does the self-cleavage read?
A: 0.04

Q: With C21A G30A as the variant, how does the self-cleavage read?
A: 0.03

Q: For C21A G30C, which self-cleavage is on record?
A: 0.04

Q: With C21A C52U as the variant, how does the self-cleavage read?
A: 0.86

Q: With C21A C52G as the variant, how does the self-cleavage read?
A: 0.54

Q: For C21A C52A, which self-cleavage is on record?
A: 0.31

Q: Which self-cleavage does the source give for C21A C25G here?
A: 0.07

Q: With C21A C25U as the variant, how does the self-cleavage read?
A: 0.16

Q: For C21A C25A, which self-cleavage is on record?
A: 0.08

Q: For C20U G49C, which self-cleavage is on record?
A: 0.11

Q: Which self-cleavage does the source give for C20U G49U here?
A: 0.13

Q: For C20U G49A, which self-cleavage is on record?
A: 0.16

Q: For C21A U43A, which self-cleavage is on record?
A: 0.09

Q: For C21A U43C, which self-cleavage is on record?
A: 0.11

Q: For C21A U43G, which self-cleavage is on record?
A: 0.1

Q: For C20U G53U, which self-cleavage is on record?
A: 0.38

Q: Which self-cleavage does the source give for C20U G53A here?
A: 0.75

Q: With C20U G53C as the variant, how does the self-cleavage read?
A: 0.09

Q: With C21G G19U as the variant, how does the self-cleavage read?
A: 0.03

Q: For C21G G19A, which self-cleavage is on record?
A: 0.05

Q: For C21G G19C, which self-cleavage is on record?
A: 0.02

Q: For C21U G35C, which self-cleavage is on record?
A: 0.1

Q: With C21U G35A as the variant, how does the self-cleavage read?
A: 0.98

Q: For C21U G35U, which self-cleavage is on record?
A: 0.57

Q: Which self-cleavage does the source give for C21G C52A here?
A: 0.1

Q: With C21G C52U as the variant, how does the self-cleavage read?
A: 0.1

Q: For C21G C52G, which self-cleavage is on record?
A: 0.18

Q: With C21A G53C as the variant, how does the self-cleavage read?
A: 0.06

Q: For C21A G53U, which self-cleavage is on record?
A: 0.11

Q: For C21A G53A, which self-cleavage is on record?
A: 0.19

Q: For C21A U12A, which self-cleavage is on record?
A: 0.18

Q: With C21A U12G as the variant, how does the self-cleavage read?
A: 0.12

Q: Which self-cleavage does the source give for C21A U12C here?
A: 0.14

Q: Which self-cleavage does the source give for C20U U24C here?
A: 0.38

Q: Which self-cleavage does the source give for C20U U24G here?
A: 0.08

Q: Which self-cleavage does the source give for C20U U24A here?
A: 0.44

Q: With C20U G50C as the variant, how does the self-cleavage read?
A: 0.87

Q: Which self-cleavage does the source give for C20U G50U here?
A: 0.95

Q: Which self-cleavage does the source give for C20U G50A here?
A: 0.92

Q: For C21A G44A, which self-cleavage is on record?
A: 0.38

Q: With C21A G44U as the variant, how does the self-cleavage read?
A: 0.21

Q: For C21A G44C, which self-cleavage is on record?
A: 0.24

Q: Which self-cleavage does the source give for C21U G50U here?
A: 1.03

Q: Which self-cleavage does the source give for C21U G50C here?
A: 0.94

Q: For C21U G50A, which self-cleavage is on record?
A: 0.97

Q: Which self-cleavage does the source give for C21U U12A here?
A: 0.73

Q: With C21U U12G as the variant, how does the self-cleavage read?
A: 0.26

Q: For C21U U12C, which self-cleavage is on record?
A: 0.33

Q: For C21A C33U, which self-cleavage is on record?
A: 0.07

Q: With C21A C33G as the variant, how does the self-cleavage read?
A: 0.03

Q: With C21A C33A as the variant, how does the self-cleavage read?
A: 0.09

Q: With C21G U12A as the variant, how does the self-cleavage read?
A: 0.08

Q: With C21G U12G as the variant, how does the self-cleavage read?
A: 0.06

Q: For C21G U12C, which self-cleavage is on record?
A: 0.04

Q: For C20U G51A, which self-cleavage is on record?
A: 0.85

Q: Which self-cleavage does the source give for C20U G51U here?
A: 0.63

Q: Which self-cleavage does the source give for C20U G51C here?
A: 0.11

Q: With C21A G35U as the variant, how does the self-cleavage read?
A: 0.44

Q: For C21A G35A, which self-cleavage is on record?
A: 0.87

Q: Which self-cleavage does the source give for C21A G35C here?
A: 0.06

Q: With C21G G23A as the variant, how does the self-cleavage read?
A: 0.07

Q: For C21G G23C, which self-cleavage is on record?
A: 0.03

Q: For C21G G23U, which self-cleavage is on record?
A: 0.07

Q: For C20U G48U, which self-cleavage is on record?
A: 0.1

Q: With C20U G48C as the variant, how does the self-cleavage read?
A: 0.1

Q: For C20U G48A, which self-cleavage is on record?
A: 0.1

Q: Which self-cleavage does the source give for C21U G44U here?
A: 0.95

Q: With C21U G44A as the variant, how does the self-cleavage read?
A: 0.97

Q: With C21U G44C as the variant, how does the self-cleavage read?
A: 0.99

Q: For G22A G35A, which self-cleavage is on record?
A: 0.34

Q: For G22A G35U, which self-cleavage is on record?
A: 0.32

Q: Which self-cleavage does the source give for G22A G35C here?
A: 0.11

Q: For C21U C32A, which self-cleavage is on record?
A: 0.09
